Lmaj promast – Leishmania major promastigote growth inhibition. Leishmania major promastigotes, resazurin fluorescence viability. inhibition, % at 10 µM. 200,000 compounds, 9% hits. AID 1063; in the data active = inhibition above about 50%;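 also: promastigotes grown with compound for 44 hours at 28 °C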
Ba/F3 V617F tox – loss of viability in JAK2V617F-driven Ba/F3 cells; inhibition, % at 5.6 µM; Ba/F3 EpoR-JAK2V617F viability, ATP luminescence; AID 1446; 220,000 compounds, 1.1% hits;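 active = inhibition above the campaign mean plus 3 SD over all tested compounds, cut at about 24% in these data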;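 also: cytokine-independent growth of Ba/F3 cells driven by EpoR plus mutant JAK2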
bCat nuc transl – modulators of beta-catenin nuclear translocation; HeLa beta-catenin nuclear translocation, immunofluorescence imaging; nuclear translocation activity, % at 5 µM; 190,000 compounds, 0.3% hits; AID 1665;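 active = nuclear translocation activity above 50% at 5 µM, with a well cell count of 50 or more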;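 also: per-cell ratio of nuclear to cytoplasmic median beta-catenin stain intensity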
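Signal – beta-catenin immunofluorescence imaging with DAPI · Test system – human HeLa cell line · Dosing – 5 µM primary single dose, 0.1% DMSO, 0.02–20 µM confirmation series · Measure – % activation, nuclear-to-cytoplasmic median beta-catenin signal ratio per cell · Incubation – 24 h compound exposure at 37°C, 5% CO2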
APP transl inh – APP translation inhibition; SH-SY5Y APP 5'UTR-luciferase reporter, luminescence; inhibition, % at 2 µM; 190,000 compounds, 0.82% hits;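 active = inhibition above a set limit, derived from the sample mean plus 3 SD, cut at about 45% in these data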
MT stabilizer – stabilizes microtubules in HeLa cells; HeLa tubulin immunostaining HCS, 24 h; share of cells brighter than vehicle mean+2SD; % tubulin-high responders, % at 10 µM; 200,000 compounds, 0.83% hits; AID 2205;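 active = plate Z-score above 3 for both tubulin-high and condensed-nucleus cell shares, with cell loss under 80%, at 10 µM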;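 also: anti alpha tubulin signal scored within the nucleus-defined area of each cell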
BaF3 tox – counter-screen for JAK2V617F inhibitors: parental Ba/F3 viability inhibitors; 220,000 compounds, 1.1% hits; CellTiter-Glo ATP luminescence; inhibition, % at 5.6 µM;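 active = inhibition above a per-campaign cutoff, the mean inhibition of all tested compounds plus 3 SD, cut at about 27% in these data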
Numbers stand for hits; 0 = inactive; - = no result given. In the library only some 9.6% were active in any assay of this set; here they are far more common.

SMILES	Lmaj promast	Ba/F3 V617F tox	bCat nuc transl	APP transl inh	MT stabilizer	BaF3 tox
COc1cc(CNc2ccc(N3CCCC3)cc2)ccc1OCc1ccccc1	0	0	0	0	0	0
NNC(=O)c1ccc(COc2ccccc2)cc1	0	0	0	0	0	0
CCn1c(SC)nnc1-c1sc2cc(Cl)ccc2c1Cl	87	0	-	0	0	40
CCOc1ccc(NC(=O)CCN2CCCCC2)cc1	0	0	0	0	0	0
Cc1ccc(-n2cc(CN(C)Cc3nccn3C)c(-c3ccc(F)cc3)n2)cc1	79.5	0	0	0	0	0
O=C(COC(=O)c1cc(Br)ccc1Cl)NC(=O)NCc1ccccc1	0	0	0	0	0	0
CC(C)OCCCNC1=C(Cl)C(=O)c2ccccc2C1=O	-	0	0	-	-	0
Cc1cc(Nc2nc3ccccc3nc2Cl)n(-c2ccccc2C)n1	0	0	0	0	13	0
COC(=O)CC1C(=O)NCCN1C(=O)CSc1nc2ccccc2c(=O)n1CC(C)C (centres undefined)	0	0	0	0	0	0
CCO[C@@H]1OC(C(=O)N2CCN(Cc3ccc4c(c3)OCO4)CC2)=C[C@H](C2CCCCC2)[C@H]1CCCO	67	0	0	0	0	0
O=C(NC(=S)Nc1ccc2c(c1)C(=O)c1ccccc1C2=O)c1ccc(F)cc1	0	0	0	0	0	0
CC1(C)CC(=O)C2=C(C1)OC1=C(C(=O)CC(C)(C)C1)C2c1ccc(O)cc1O	76	0	0	0	0	0
Cc1ccc(/C=N/NC(=O)c2cc(-c3cccnc3)nc3ccccc23)cc1	0	0	83	68	0	0
O=C(NCCNC(=O)c1ccco1)c1ccc(F)cc1	0	0	0	0	0	0
O=C(NCc1nc2ccccc2[nH]1)C1=C[C@@H](c2ccccc2)C[C@@H](OCc2ccc(CO)cc2)O1	85	0	0	0	0	0
Cc1ccc(F)cc1NC(=O)N1CCN(C2c3ccccc3-c3ccccc32)CC1	-	0	0	-	-	0
CC(=O)Nc1ccc(S(=O)(=O)Nc2nccc(/C=C/c3ccc(Cl)cc3)n2)cc1	0	0	0	0	0	0
Clc1ccc(Cn2c(-c3cccnc3Cl)nc3ccccc32)cc1	0	0	0	0	0	0
Cc1oc2c(CN3CCCC3)c(O)ccc2c(=O)c1-c1ccccc1	0	0	0	0	0	0
Cc1ccc(C(C)n2cc(C(=O)NCc3ccccn3)nn2)cc1 (centres undefined)	0	0	0	0	0	0
O=C(c1ccco1)N1CCN(C(=O)c2cnn3c2NC(c2cccs2)CC3C(F)(F)F)CC1 (centres undefined)	0	0	-	0	0	0
Cn1c(Cl)cnc1C1CC(=O)c2cc(Cl)ccc2O1 (centres undefined)	100.4	55.4	0	0	0	49.8
O=C(COC(=O)c1ccccc1Br)NCc1ccccc1	59.9	0	-	0	0	0
COc1ccccc1NC(=O)COc1ccc(Br)cc1CNC1CCCC1	94.5	0	0	0	0	0
Nc1c(N2CCCC2)c2ccccc2oc1=O	0	0	0	0	0	0
SMILES	Lmaj promast	Ba/F3 V617F tox	bCat nuc transl	APP transl inh	MT stabilizer	BaF3 tox
Cn1c(NC(=O)C[n+]2cc(-c3ccc(Cl)c(Cl)c3)n3c2CCC3)cc(=O)n(C)c1=O	87.7	0	0	0	0	0
OC(CNCC1COc2ccccc2O1)COCc1cccs1 (centres undefined)	92.1	0	0	0	0	0
Cn1c(Cn2c(C(F)(F)F)nc3ccccc32)nc2ccccc21	0	0	-	0	0	0
CCc1ccc(OCC(=O)O/N=C(\N)Cc2ccc([N+](=O)[O-])cc2)cc1	0	0	0	0	0	0
COCCCn1c(=O)/c(=C\c2cccc(OC)c2OC)s/c1=C(/C#N)C(=O)Nc1ccc(C(=O)O)cc1	-	0	0	-	-	0
COc1ccccc1NC(=O)COc1cc(Br)c(CNCCCN2CCOCC2)cc1OC	54.9	0	0	0	0	0
CC(=O)c1cc(CN2CCN(C(C)C)C(CCO)C2)cs1 (centres undefined)	0	0	0	0	0	0
CCOC(=O)C1(Cc2ccccc2)CCCN(Cc2cccc(C(C)=O)c2)C1 (centres undefined)	0	0	0	0	0	0
COc1cc(/C=N/Nc2ccc(F)cc2F)cc(OC)c1O	68	0	0	0	0	0
CN1CCN(CC2(O)CCN(S(=O)(=O)c3ccc(Cl)cc3)CC2)CC1	100	0	0	0	0	0
CCOC(=O)C1(CCCc2ccccc2)CCN(CC(O)CO)CC1 (centres undefined)	0	0	0	0	0	0
CC1=CC(=O)C=C(C)C1=NOS(=O)(=O)c1ccccc1	100	76	0	80	0	48
CCOC(=O)c1oc2ccc(S(=O)(=O)n3nc(-c4ccc(Cl)cc4)cc3N)cc2c1C	98	0	0	0	17	0
O=C(NCCCN1CCOCC1)c1ccc(Br)cc1Br	81.0	0	0	0	0	0
COc1ccc(-n2nc(C(=O)NCC(=O)NCC3COc4ccccc4O3)c3ccccc3c2=O)cc1 (centres undefined)	0	0	0	0	0	0
COC(=O)c1nnn(-c2nonc2N)c1CN1CCc2ccccc21	0	0	0	0	36	0
COc1cc(NS(=O)(=O)c2ccc(OC)c(C)c2C)c(OC)cc1Cl	99.7	57.2	81.3	64.8	39.1	50.6
COc1ccc(CC(=O)Nc2ccc(-c3cn4ccccc4n3)cc2)cc1	0	0	0	58	0	0
OCCCCNCc1ccc(OCc2ccc(Cl)cc2Cl)cc1	101	59	0	0	0	27
COc1ccc(/C=c2\s/c(=C(/C#N)C(=O)NCc3ccco3)n(-c3ccccc3)c2=O)cc1	61.9	0	0	0	0	0
Cc1ccc(CNC(=O)CSc2nc3ccsc3c(=O)n2Cc2ccccn2)cc1	0	0	0	0	0	0
COc1ccc(C2=Nn3c(nnc3-c3ccncc3)SC2)cc1	0	0	-	0	0	0
CC(C)C(=O)Nc1ccc(N2CCCC2)c(Cl)c1	0	0	0	0	0	0
C=C1N(c2ccccc2)C(=O)OC1(C)C	0	0	0	0	0	0
COc1ccccc1NS(=O)(=O)c1cc(NC(=O)c2cc3ccccc3oc2=O)ccc1C	0	0	0	0	0	0
O=C(O)C1CCN(c2nc(-c3ccccc3)nc3c2oc2ccccc23)CC1	0	0	0	0	0	0
CC(=O)NC(c1ccc([N+](=O)[O-])cc1)c1c(O)ccc2ccccc12 (centres undefined)	0	0	0	0	0	0
COC(=O)c1cc2c(-c3ccccc3)cc3ccccn3c-2c1C(=O)OC	88.3	0	-	0	0	0
Cc1csc(N/N=C/c2ccccn2)n1	95	0	0	0	0	0
N#C/C(=C\c1ccc(-c2cccc([N+](=O)[O-])c2)o1)c1nnc(N2CCOCC2)n1-c1ccccc1	63.1	0	0	0	0	0
